These compounds were tested against T1, 5-hydroxytryptamine receptor 6 (Homo sapiens, UniProt P50406) (assay: Antagonist activity at 5-HT6 receptor (unknown origin)).
In short: (§1)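 Human 5-HT6R in HEK cells under a tetracycline-inducible T-REx promoter, induced with 1 µg/mL tetracycline the day before. Cells in HBSS/5 mM HEPES pH 7.4, 0.05% BSA and IBMX, about 4000 per well. IC50 from 4-parameter fit, in duplicate. Ki by Cheng-Prusoff using 5-HT EC50 measured alongside.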

T1 sequence (P50406 whole entry): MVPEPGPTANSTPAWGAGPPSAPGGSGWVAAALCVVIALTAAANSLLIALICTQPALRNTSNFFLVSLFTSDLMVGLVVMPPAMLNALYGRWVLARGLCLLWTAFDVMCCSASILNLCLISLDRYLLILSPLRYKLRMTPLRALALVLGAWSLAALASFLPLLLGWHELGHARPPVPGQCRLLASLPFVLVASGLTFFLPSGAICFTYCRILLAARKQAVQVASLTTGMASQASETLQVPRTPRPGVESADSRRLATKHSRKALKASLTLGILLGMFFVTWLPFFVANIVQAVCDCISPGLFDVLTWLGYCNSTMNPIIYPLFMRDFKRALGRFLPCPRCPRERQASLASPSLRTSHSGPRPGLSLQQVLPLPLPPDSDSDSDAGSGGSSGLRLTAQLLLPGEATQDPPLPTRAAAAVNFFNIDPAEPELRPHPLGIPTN

IC50	SMILES
2.7 nM	CCNc1cc(N2CCNCC2)ccc1S(=O)(=O)c1ccccc1

These compounds were tested against T1, 5-hydroxytryptamine receptor 6 (assay: Antagonist activity at recombinant human 5-HT6 receptor expressed in HEK293 cells assessed as 5-HT-induced intracellular cAMP production after 30 mins).
Type: functional, cell-based
In short: as §1

SMILES	Ki
Nc1ccc(S(=O)(=O)c2ccc(N)c(N)c2)cc1	564 nM
O=S(=O)(c1ccccc1)c1ccc(N2CCNCC2)cc1	10.8 nM
Nc1ccc(S(=O)(=O)c2ccc(N)cc2)cc1 [DAPSONE]	183 nM
CNc1ccccc1S(=O)(=O)c1ccccc1	24.3 nM
CNc1cc(-c2ccccc2)ccc1S(=O)(=O)c1ccccc1	153 nM
O=S(=O)(c1ccccc1)c1ccccc1 [(PHENYLSULFONYL)BENZENE]	1600 nM
CN(C)c1cc(N2CCNCC2)ccc1S(=O)(=O)c1ccccc1	30.1 nM

More lines, now with the values ahead:

Ki	SMILES
1.65 nM	Nc1cc(N2CCNCC2)ccc1S(=O)(=O)c1ccccc1
8.3 nM	CC(=O)Nc1cc(N2CCNCC2)ccc1S(=O)(=O)c1ccccc1
2040 nM	CN(C)c1ccccc1S(=O)(=O)c1ccccc1
866 nM	COc1ccccc1S(=O)(=O)c1ccccc1
491 nM	Nc1ccccc1S(=O)(=O)c1ccccc1
48.3 nM	CNc1cc(-c2cccnc2)ccc1S(=O)(=O)c1ccccc1

The compounds below were run against T1, 5-hydroxytryptamine receptor 6 (assay: Displacement of [3H]-lysergic acid diethylamide from human 5-HT6 receptor expressed in HEK293 cell membranes after 3.5 hrs).

SMILES	Ki
Cc1cc(N2CCNCC2)c2c(c1)N(S(=O)(=O)c1ccccc1Cl)CCO2	0.2 nM

Each compound was assayed against T1, 5-hydroxytryptamine receptor 6 (assay: Partial agonist activity at recombinant human 5-HT6 receptor expressed in HEK293 cells assessed as induction of intracellular cAMP production after 30 mins).
Type: functional, cell-based

SMILES	Activity
CN(C)c1cc(N2CCNCC2)ccc1S(=O)(=O)c1ccccc1	17%

Source: ChEMBL document CHEMBL2413055, “Synthesis of substituted diphenyl sulfones and their structure-activity relationship with the antagonism of 5-НТ6 receptors” (Bioorg Med Chem, 2013)
